Screening results from PubChem.
In the library only some 1.4% were active in any assay of this set; here they are far more common.
Diaphorase act: compounds boosting diaphorase resazurin reduction – biochemical, uHTS, resorufin fluorescence, counter-screen for diaphorase-coupled primary assays, primary screen; Diaphorase/resazurin coupled assay, 16 min; stronger effect = higher value; 1 = vehicle wells, 0 = NADH-free wells; activation factor at 20 µM; 0.005% of 190,000 active; AID 1229, 2008;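 active = diaphorase activity raised at least twofold by the compound at 20 µM; inactive = activation factor below 2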
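test system = bacterial diaphorase enzyme (C. kluyveri) | quantity = enzyme 0.07 U/mL final | reagent = NADH substrate 0.114 mM plus resazurin dye 0.1 mM, final | incubation = 16 min enzyme reaction, ambient temperature | buffer or medium = HEPES pH 7.4 buffer with MgCl2 and Tween 20 | signal = fluorescence of resorufin, 544 nm excitation, 590 nm emission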
ATG4B inhibitor: ATG4B protease inhibitors, primary screen, biochemical, fluorescence, uHTS. Cysteine protease ATG4B (Homo sapiens), Q9Y4P1. ATG4B cleavage of LC3-PLA2, NBD-HPC fluorescence, 1 h. inhibition, % at 8.33 µM. 0.51% of 340,000 active; in the data active = inhibition above about 40%
Target sequence (Q9Y4P1 whole entry, looked up): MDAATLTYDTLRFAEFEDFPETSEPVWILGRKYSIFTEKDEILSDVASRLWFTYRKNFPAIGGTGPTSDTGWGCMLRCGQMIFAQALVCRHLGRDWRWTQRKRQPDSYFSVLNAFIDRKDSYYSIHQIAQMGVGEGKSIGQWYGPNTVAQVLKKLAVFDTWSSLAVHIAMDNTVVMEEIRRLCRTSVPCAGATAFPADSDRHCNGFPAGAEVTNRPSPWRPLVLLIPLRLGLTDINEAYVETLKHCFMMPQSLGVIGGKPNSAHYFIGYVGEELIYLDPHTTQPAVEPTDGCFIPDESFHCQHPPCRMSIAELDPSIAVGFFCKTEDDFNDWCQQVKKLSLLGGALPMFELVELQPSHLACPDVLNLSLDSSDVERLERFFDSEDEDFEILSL
CTSL1 counter: Fasciola hepatica cathepsin L1 inhibitors, primary screen, counter-screen for PFM18AAP inhibitor project, biochemical, QFRET, fluorogenic peptide substrate; 0.49% of 300,000 active; recombinant F. hepatica cathepsin L1, Z-Leu-Arg-MCA fluorescence; inhibition, % at 5.96 µM;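 active = inhibition above the mean of all tested compounds plus 3 SD, set per screening campaign, cut at about 17% in these data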
HKDC1 inhibitor: HKDC1 hexokinase inhibitors, primary screen, biochemical, fluorescence, uHTS. Q2TB90. recombinant HKDC1, G6PDH/diaphorase resazurin coupled fluorescence. inhibition, % at 20 µM. 0.16% of 340,000 active;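 active = inhibition above about 35% when tested at 20 µM, limit read from the data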
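Assay system: in-house recombinant HK5 (HKDC1) enzyme. Input: HKDC1 at 5 µg/mL. Medium: Tris pH 8.0 buffer with MgCl2, Tween-20, BSA, BME. Dosing: single 20 µM dose. Schedule: 90 min reaction incubation at room temperature, dark. Signal: resazurin-to-resorufin fluorescence via G6PDH and diaphorase coupling, 525/613 nm. Controls: DMSO-enzyme wells negative, buffer-substituted wells positive.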
Diaph inh CS: diaphorase inhibitors and chemical oxidizers, primary screen, counter-screen for diaphorase-coupled primary assays, biochemical, uHTS, resorufin fluorescence | inhibition, % at 20 µM | 0.69% of 190,000 active | diaphorase resazurin-to-resorufin fluorescence, NADH, 16 min; bacterial (C. kluyveri) enzyme, not human | AID 1217, 2008;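 active = primary screen inhibition at 20 µM above a set limit, cut at about 50% in these data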
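Test system: diaphorase enzyme from Clostridium kluyveri; amount: diaphorase at 0.14 U/mL in enzyme working solution; detection: fluorescence of resorufin formed from resazurin, Ex 544/Em 590 nm; times: reaction incubation of 16 min at room temperature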
ATG4B confirm: ATG4B protease inhibitors, retest, confirmation, biochemical, fluorescence, single concentration; shares compounds with ATG4B inhibitor; 92% of 320 active; ATG4B protease fluorescent substrate cleavage assay; inhibition, % at 8.33 µM; AID 504757, 2011; in the data active = inhibition above about 39%
PLA2 ctr: PLA2 enzyme inhibition, counter-screen for ATG4B inhibitor project, biochemical, single concentration, uHTS hits; shares compounds with ATG4B inhibitor; purified PLA2, NBD-C6-HPC fluorescence, 45 min; inhibition, % at 8.33 µM; 66% of 1,600 active; AID 588402, 2011; in the data active = inhibition above about 50%
Target sequence (P04054 whole entry, looked up): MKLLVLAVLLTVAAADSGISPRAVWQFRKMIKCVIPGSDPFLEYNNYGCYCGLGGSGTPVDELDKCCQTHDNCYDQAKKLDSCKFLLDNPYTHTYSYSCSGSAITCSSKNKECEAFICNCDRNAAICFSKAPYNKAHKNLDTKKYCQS
Hits are given with their value.

Results for Nc1nn(-c2ccccc2)c(N)c1N=Nc1cccc(F)c1 ?
ATG4B inhibitor: inactive; CTSL1 counter: inactive; HKDC1 inhibitor: inactive

Results for NC(=O)c1sc2nc3c(c(-c4ccc(Cl)cc4)c2c1N)CCCC3 ?
Diaphorase act: inactive; ATG4B inhibitor: 49; CTSL1 counter: inactive; HKDC1 inhibitor: inactive; Diaph inh CS: inactive; PLA2 ctr: 66

How did Nc1cc(C(=O)OCC(=O)NNC(=O)c2cccs2)ccc1Cl do in these assays?
ATG4B inhibitor: inactive; CTSL1 counter: inactive; HKDC1 inhibitor: inactive

What do the screens show for `COc1cc(OC)nc(Oc2cccc(Cl)c2C)n1`?
ATG4B inhibitor: inactive; CTSL1 counter: inactive; HKDC1 inhibitor: inactive

How did O=c1nc(/C=C/c2cccn2-c2ccc([N+](=O)[O-])cc2)cc(C(F)(F)F)[nH]1 do in these assays?
Diaphorase act: inactive; ATG4B inhibitor: inactive; CTSL1 counter: inactive; HKDC1 inhibitor: inactive; Diaph inh CS: inactive

What do the screens show for `CC(C)(C)c1ccc(C(=O)C2CCCN(C(=O)c3ccccn3)C2)cc1` (stereo not given)?
ATG4B inhibitor: 43.1; HKDC1 inhibitor: inactive; ATG4B confirm: 80.6; PLA2 ctr: inactive

Results for CCOc1ccc(-c2cc(NC(=O)c3c(F)cccc3F)c(C(=O)O)s2)cc1 ?
ATG4B inhibitor: 92.0; HKDC1 inhibitor: inactive; PLA2 ctr: 94.0

What do the screens show for `CC1=Nc2cc(C(=O)N3CCCCC3)ccc2Sc2ccc(C)cc21`?
ATG4B inhibitor: 52.4; CTSL1 counter: inactive; HKDC1 inhibitor: inactive; PLA2 ctr: inactive

What do the screens show for `O=C1/C(=C\c2cccc(O)c2O)SC(=S)N1Cc1ccccc1`?
ATG4B inhibitor: 74; CTSL1 counter: inactive; HKDC1 inhibitor: inactive; PLA2 ctr: 89

Results for COc1ccc2c(c1)c(=O)oc1c(C)c(OCc3ccc(C(=O)O)cc3)ccc12 ?
ATG4B inhibitor: inactive; CTSL1 counter: inactive; HKDC1 inhibitor: inactive

What do the screens show for `O=C1Nc2ccc(F)cc2C12Nc1ccccc1-c1nnc(SCc3ccccc3F)nc1O2` (stereo not given)?
Diaphorase act: inactive; ATG4B inhibitor: inactive; CTSL1 counter: inactive; HKDC1 inhibitor: inactive; Diaph inh CS: inactive

Results for COc1ccc(/C=N/NC(=O)c2c(Br)cnn2C)c2ccccc12 ?
ATG4B inhibitor: inactive; CTSL1 counter: inactive; HKDC1 inhibitor: inactive

What do the screens show for `O=C1C=CC(=O)N1`?
ATG4B inhibitor: inactive; CTSL1 counter: inactive; HKDC1 inhibitor: inactive

What do the screens show for `CCOC(=O)c1c(C)nc2sc(C(N)=O)c(N)c2c1-c1ccc(OC)cc1`?
Diaphorase act: inactive; ATG4B inhibitor: 65; CTSL1 counter: inactive; HKDC1 inhibitor: inactive; Diaph inh CS: inactive; PLA2 ctr: 74

Results for O=C(Nc1cc(-c2ccccc2)sc1C(=O)O)c1cccc(F)c1 ?
ATG4B inhibitor: 92.6; HKDC1 inhibitor: inactive; PLA2 ctr: 90.5

Results for O=C(O)c1cc(-c2ccco2)nn1-c1ccc(Cl)cc1 ?
Diaphorase act: inactive; ATG4B inhibitor: 43; HKDC1 inhibitor: inactive; Diaph inh CS: inactive; PLA2 ctr: inactive

How did CCc1ccc(Nc2ccc3nonc3c2[N+](=O)[O-])cc1 do in these assays?
ATG4B inhibitor: inactive; CTSL1 counter: inactive; HKDC1 inhibitor: inactive

What do the screens show for `CC(=NNC(=S)Nc1ccc(C)cc1)c1ccccn1`?
ATG4B inhibitor: inactive; HKDC1 inhibitor: inactive

How did O=C(CCc1nnc2ccc(N3CCC4(CC3)OCCO4)nn12)NCc1ccc(F)cc1 do in these assays?
ATG4B inhibitor: inactive; CTSL1 counter: inactive; HKDC1 inhibitor: inactive
